Calls of active or inactive are those of the source. No cut-off for these calls is given here.
Assays:
[1] = Cmax in rat plasma at 80 mg/kg, po measured at 1 hr by LC-MS/MS analysis; format: ADME, organism-based; set-up: route oral, dose 80 mg/kg, time 1 hrs
How it was run: (§1)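 Healthy rats given a single 80 mg/kg oral dose; plasma sampled over 0.5−48 h for pharmacokinetic parameters.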

[2] = Half-life in rat at 80 mg/kg, po by LC-MS/MS analysis; settings: in vivo
[3] = Elimination rate constant in rat at 80 mg/kg, po; format: ADME, organism-based; settings: in vivo; how it was run: as §1
[4] = system: Mus musculus; assay: Antiinflammatory activity in LANCL2-/- C57BL/6J mouse model of DSS-induced colitis assessed as reduction of MHCII+ CD11c+ […] at 8 mg/kg, po […] via gavage measured 7 days post DSS challenge by immunostaining based flow cytometric analysis; format: functional, organism-based
How it was run: (§2)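 DSS colitis in WT or LANCL2−/− mice; 8 mg/kg/d by daily gavage from day 0, analysed at day 7. Colonic cells (4−6 × 10^5) surface-stained 20 min with fluorochrome-conjugated antibodies, then fixed, permeabilized, Fc-blocked and stained intracellularly. Stored fixed at 4 °C in the dark. Flow cytometry with live-cell then single-cell gating.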

[5] = Tmax in rat plasma at 80 mg/kg, po by LC-MS/MS analysis; format: ADME, organism-based; how it was run: as §1
[6] = Drug concentration in rat colon at 80 mg/kg, po by LC-MS/MS analysis; format: ADME, organism-based; settings: in vivo
[7] = Tmax in rat at 500 mg/kg, po by LC-MS/MS analysis; format: ADME, organism-based; settings: in vivo
[8] = Cmax in rat at 500 mg/kg, po by LC-MS/MS analysis by LC-MS/MS analysis; format: ADME, organism-based; set-up: route oral, dose 500 mg/kg; settings: in vivo
[9] = system: Mus musculus; assay: Antiinflammatory activity in C57BL/6J mouse model of DSS-induced colitis assessed as reduction of MCP1 positive cells at 8 mg/kg, po administered as single dose via gavage measured 7 days post DSS challenge by immunostaining based flow cytometric analysis; format: functional, organism-based
[10] = system: Mus musculus; assay: Antiinflammatory activity in C57BL/6J mouse model of DSS-induced colitis assessed as reduction of MHCII+ CD11c+ […] at 8 mg/kg, po administered as single dose via gavage measured 7 days post DSS challenge by immunostaining based flow cytometric analysis; format: functional, organism-based
[11] = system: Mus musculus; assay: Antiinflammatory activity in C57BL/6J mouse model of DSS-induced colitis assessed as upregulation of IL-10 secretion at 8 mg/kg, po administered as […] via gavage measured 7 days post DSS challenge by immunostaining based flow cytometric analysis; format: functional, organism-based; how it was run: as §2
[12] = system: Mus musculus; assay: Antiinflammatory activity in C57BL/6J mouse model of DSS-induced colitis assessed as reduction of TNF-alpha positive cells at 8 mg/kg, po administered as single dose via gavage measured 7 days post DSS challenge by immunostaining based flow cytometric analysis; format: functional, organism-based
[13] = system: Mus musculus; assay: Antiinflammatory activity in LANCL2-/- C57BL/6J mouse model of DSS-induced colitis assessed as reduction of MCP1 positive cells at 8 mg/kg, po […] via gavage measured 7 days post DSS challenge by immunostaining based flow cytometric analysis; format: functional, organism-based; how it was run: as §2
[14] = system: Mus musculus; assay: Antiinflammatory activity in LANCL2-/- C57BL/6J mouse model of DSS-induced colitis assessed as upregulation of IL-10 secretion at 8 mg/kg, po administered as single dose via gavage measured 7 days post DSS challenge by immunostaining based flow cytometric analysis; format: functional, organism-based
[15] = system: Mus musculus; assay: Antiinflammatory activity in LANCL2-/- C57BL/6J mouse model of DSS-induced colitis assessed as reduction of TNF-alpha positive cells at 8 mg/kg, po administered as single dose via gavage measured 7 days post DSS challenge by immunostaining based flow cytometric analysis; format: functional, organism-based
[16] = system: Mus musculus; assay: Antiinflammatory activity in LANCL2-/- C57BL/6J mouse model of DSS-induced colitis assessed as reduction in leukocyte infiltration of gut mucosa at 8 mg/kg, po administered […] via gavage measured 7 days post DSS challenge by H and E staining based histopathological analysis; format: functional, organism-based
How it was run: (§3)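 Colitis induced in C57BL/6J or LANCL2−/− mice with DSS in drinking water. Compound given at 8 mg/kg/d by daily orogastric gavage from day 0 of the DSS challenge. Assessed at day 7 by disease activity index and by histopathology of colon: formalin-fixed, paraffin 5 μm sections, H&E, scored for leukocytic infiltration, epithelial erosion, mucosal thickening.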

[17] = system: Mus musculus; assay: Antiinflammatory activity in LANCL2-/- C57BL/6J mouse model of DSS-induced colitis at 8 mg/kg, po administered as single dose via gavage measured 7 days DSS challenge; format: functional, organism-based
[18] = system: Mus musculus; assay: Antiinflammatory activity in C57BL/6J mouse model of DSS-induced colitis assessed as increase in IL-10 gene expression at 8 mg/kg, po administered as single dose via gavage measured 7 days post DSS challenge by qRT-PCR analysis; format: functional, organism-based
[19] = species: Mus musculus; assay: Antiinflammatory activity in C57BL/6J mouse model of DSS-induced colitis assessed as decrease in TNF-alpha gene expression at […] measured 7 days post DSS challenge by qRT-PCR analysis; format: functional, organism-based
[20] = system: Mus musculus; assay: Antiinflammatory activity in C57BL/6J mouse model of DSS-induced colitis assessed as upregulation of colonic LANCL2 mRNA expression at 8 mg/kg, po administered as single dose via gavage measured after 3 days by qRT-PCR analysis; format: functional, organism-based; settings: time 3.0 day
How it was run: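 DSS colitis mice given 8 mg/kg/d orally versus vehicle; colon sampled on day 3 after treatment. Colonic LANCL2 mRNA measured by SYBR green real-time qPCR from 1 μg total RNA, quantified against amplicon standard curves.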

[21] = system: Mus musculus; assay: Antiinflammatory activity in C57BL/6J mouse model of DSS-induced colitis assessed as reduction in colonic lesion at 8 mg/kg, po administered as single dose via gavage measured 7 days post DSS challenge; format: functional, organism-based
[22] = system: Mus musculus; assay: Antiinflammatory activity in C57BL/6J mouse model of DSS-induced colitis assessed as improvement in disease activity at 8 mg/kg, po administered as […] via gavage measured 7 days post DSS challenge; format: functional, organism-based; how it was run: as §3
[23] = system: Splenocyte; assay: Induction of intracellular cAMP production in LANCL2-/- C57BL/6J mouse splenocytes at 1.25 to 10 uM incubated for 20 hrs followed by redosing for 10 mins measured by EIA; format: functional, tissue-based; settings: dose 1.25-10 µM, time 1210.0 min
How it was run: (§4)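 Splenocytes from male WT or LANCL2−/− C57BL/6J mice over 8 weeks, stimulated on plates precoated with anti-CD28 (1 μg/mL) and anti-CD3 (5 μg/mL). Compound in cRPMI at 0, 1.25, 2.5, 5, 10 μM, four replicates, plus unstimulated controls. After 20 h, a second 10 min treatment at the same concentrations. Cells washed, lysed in 0.1 M HCl, intracellular cAMP read by direct EIA.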

[24] = target: T1, LanC-like protein 2 (Mus musculus) (UniProt Q9JJK2); assay: Activation of wild-type LANCL2 in C57BL/6J mouse splenocytes assessed as increase in intracellular cAMP production incubated for 20 hrs followed by compound redosing for 10 mins measured by EIA; format: cell-based; settings: Splenocyte, filed as activator, dose 1.25-10 µM, time 1210.0 min; how it was run: as §4
T1 sequence (whole entry): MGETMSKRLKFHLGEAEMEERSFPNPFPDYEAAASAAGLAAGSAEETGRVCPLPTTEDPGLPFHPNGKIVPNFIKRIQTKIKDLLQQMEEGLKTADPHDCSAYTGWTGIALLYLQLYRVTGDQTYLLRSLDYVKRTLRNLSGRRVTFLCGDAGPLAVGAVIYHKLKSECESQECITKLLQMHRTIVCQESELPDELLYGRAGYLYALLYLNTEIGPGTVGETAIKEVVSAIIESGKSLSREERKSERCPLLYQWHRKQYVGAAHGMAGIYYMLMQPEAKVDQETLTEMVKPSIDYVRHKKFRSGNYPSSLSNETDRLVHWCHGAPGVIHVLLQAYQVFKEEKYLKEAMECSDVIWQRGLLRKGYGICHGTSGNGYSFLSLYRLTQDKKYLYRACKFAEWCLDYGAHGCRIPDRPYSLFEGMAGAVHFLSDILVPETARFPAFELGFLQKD

[25] = Apparent volume of distribution in rat at 80 mg/kg, po by LC-MS/MS analysis; format: ADME, organism-based; settings: in vivo; how it was run: as §1
[26] = system: Mus musculus; assay: Antiinflammatory activity in C57BL/6J mouse model of DSS-induced colitis assessed as upregulation of colonic LANCL2 mRNA expression at 8 mg/kg, po administered as single dose via gavage measured 3 days post DSS challenge by qRT-PCR analysis

Molecule `O=C(c1cccc(-c2nc3ccccc3[nH]2)n1)N1CCN(C(=O)c2cccc(-c3nc4ccccc4[nH]3)n2)CC1` [OMILANCOR] has a Cmax [1] of 28 ng/mL, a half-life [2] of 3.1 h and a Kel [3] of 0.225 h⁻¹. For the same molecule, the Activity [4] was “inactive”, the Tmax [5] was 1 h and the Drug uptake [6] was “Active”. For the same molecule, the Tmax [7] was 4 h, the Cmax [8] was 17 ng/mL and the Activity [9] was “Active”. The Activity [10] was “Active”, the Activity [11] was “Active” and the Activity [12] was “Active”. For the same molecule, the Activity [13] was “inactive”, the Activity [14] was “inactive” and the Activity [15] was “inactive”. For the same molecule, the Activity [16] was “inactive”, the Activity [17] was “inactive” and the Activity [18] was “Active”. For the same molecule, the Activity [19] was “Active”, the Activity [20] was “Active” and the Activity [21] was “Active”. For the same molecule, the Activity [22] was “Active”, the Activity [23] was “inactive” and the Activity [24] was “Dose-dependent effect”. For the same molecule, the Vz [25] was 3.38 L/kg and the Activity [26] was “Active”.
